Measurements: ChEMBL document CHEMBL1140801, “Potency and selectivity of P2/P3-modified inhibitors of cysteine proteases from trypanosomes” (Bioorg Med Chem Lett, 2008)
pKi: −log10 of the molar value.

Assays:
Trypanosoma brucei [1] = assay: Ratio of Kinact to Ki of Trypanosoma brucei rhodesain
Method in brief: (§1)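 Rhodesain at 2 nM was added to inhibitor dilutions (10 to 0.01 μM) containing 10 μM Z-Phe-Arg-AMC in buffer A. Progress curves were run for 300 s at room temperature. Linear k_obs versus [I] gave k_ass by linear regression. Hyperbolic dependence gave k_inact and K_i by nonlinear fit to a two-step irreversible mechanism.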

[2] = (§2) Inhibition of Trypanosoma brucei rhodesain; method in brief: as §1
Trypanosoma brucei [3] = assay: as §2; method in brief: as §1
J774 = assay: Cytotoxicity against mouse J774 macrophage; type: cell-based
Method in brief: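 J774 macrophages infected with T. cruzi were treated with compound at 10 μM. Macrophage toxicity was scored yes/no alongside macrophage survival in days.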

Trypanosoma cruzi = assay: Antiparasitic activity against Trypanosoma cruzi in J774 macrophage; type: functional
Method in brief: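 T. cruzi-infected J774 macrophages exposed to compound at 10 μM; read-out is how many days the macrophages survive, with macrophage toxicity also scored. Untreated infected cultures serve as control.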

[4] = target: Cruzipain (Trypanosoma cruzi) (UniProt P25779); assay: Ratio of Kinact to ki of Trypanosoma cruzi cruzain
Method in brief: (§3)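 Cruzain at 2 nM was added to inhibitor dilutions (10 to 0.01 μM) containing 10 μM Z-Phe-Arg-AMC in buffer A. Progress curves were run for 150 s at room temperature. k_ass came from linear regression when k_obs was linear in [I]. If saturating, k_inact and K_i came from nonlinear fitting to a two-step irreversible inhibition model.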

[5] = target: Cruzipain (Trypanosoma cruzi) (UniProt P25779); assay: (§4) Inhibition of Trypanosoma cruzi cruzain; method in brief: as §3
Cruzipain = Cruzipain (Trypanosoma cruzi, UniProt P25779); assay: as §4; method in brief: as §3
Trypanosoma brucei [6] = assay: Ratio of Kinact to Ki of Trypanosoma brucei cathepsin B
Method in brief: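 TbCatB at 40 nM was added to inhibitor dilutions (10–0.1 μM) containing 10 μM Z-Phe-Arg-AMC in buffer A. Progress curves were run for 300 s at room temperature. For hyperbolic k_obs dependence, k_inact and K_i were fitted by nonlinear regression to a two-step irreversible inhibition equation, with an [S]/K_m correction.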

Sequence of Cruzipain (P25779 whole entry): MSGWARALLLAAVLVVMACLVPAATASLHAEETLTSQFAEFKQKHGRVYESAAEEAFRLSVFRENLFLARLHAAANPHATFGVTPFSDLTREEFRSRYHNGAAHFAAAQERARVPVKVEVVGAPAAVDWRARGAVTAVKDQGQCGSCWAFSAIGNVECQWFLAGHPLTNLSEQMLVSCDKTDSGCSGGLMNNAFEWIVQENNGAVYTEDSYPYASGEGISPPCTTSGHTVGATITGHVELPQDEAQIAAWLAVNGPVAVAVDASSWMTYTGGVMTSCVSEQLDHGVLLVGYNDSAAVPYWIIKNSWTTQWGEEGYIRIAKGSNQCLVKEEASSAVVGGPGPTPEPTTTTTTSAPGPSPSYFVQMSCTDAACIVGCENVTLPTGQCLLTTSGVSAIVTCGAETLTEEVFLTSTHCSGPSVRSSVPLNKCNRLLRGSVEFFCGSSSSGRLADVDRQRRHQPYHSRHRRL
Sequence of Cruzipain (Trypanosoma cruzi) (P25779 123-467 limits assumed): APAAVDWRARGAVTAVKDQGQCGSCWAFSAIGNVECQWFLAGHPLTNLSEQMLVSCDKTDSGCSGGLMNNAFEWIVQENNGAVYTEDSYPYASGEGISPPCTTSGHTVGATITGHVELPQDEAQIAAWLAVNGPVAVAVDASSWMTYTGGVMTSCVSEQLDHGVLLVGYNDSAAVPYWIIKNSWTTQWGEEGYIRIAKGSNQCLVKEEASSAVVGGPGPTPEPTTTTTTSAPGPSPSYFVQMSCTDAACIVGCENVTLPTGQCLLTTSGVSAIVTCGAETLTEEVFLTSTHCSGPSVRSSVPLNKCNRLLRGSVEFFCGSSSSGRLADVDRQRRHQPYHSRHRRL

| Ratio (Trypanosoma brucei [1]) [M⁻¹ s⁻¹] | pKi [2] | Kinact (Trypanosoma brucei [3]) [s⁻¹] | Ratio [4] [M⁻¹ s⁻¹] | Kinact [5] [s⁻¹] | pKi (Cruzipain) | Ka (Trypanosoma brucei [6]) [M⁻¹ s⁻¹] | Ka [4] [M⁻¹ s⁻¹] | Compound | Activity (J774) | Survival (Trypanosoma cruzi) [days] | Ka (Trypanosoma brucei [1]) [M⁻¹ s⁻¹] | Ratio (Trypanosoma brucei [6]) [M⁻¹ s⁻¹] |
| --- | --- | --- | --- | --- | --- | --- | --- | --- | --- | --- | --- | --- |
| 173000 | 6.64 | 0.04 | 36000 | 0.01 | 6.55 | 100 | – | Cc1cccc(C[C@H](NC(=O)c2ccccn2)C(=O)N[C@H](/C=C/S(=O)(=O)c2ccccc2)CCc2ccccc2)c1 | – | – | – | – |
| 223000 | 7.07 | 0.019 | 70000 | 0.0056 | 7.10 | 540 | – | O=C(N[C@@H](Cc1ccccc1)C(=O)N[C@H](/C=C/S(=O)(=O)c1ccccc1)CCc1ccccc1)c1ccc2c(c1)OCCO2 | – | – | – | – |
| 327000 | 6.06 | 0.29 | 16000 | 0.027 | 5.77 | 60 | – | Cc1ccc(C[C@H](NC(=O)c2ccccn2)C(=O)N[C@H](/C=C/S(=O)(=O)c2ccccc2)CCc2ccccc2)cc1 | – | – | – | – |
| 6000 | 6.55 | 0.0017 | 3100 | 0.00047 | 6.82 | 500 | – | O=C(N[C@@H](Cc1cccc(C(F)(F)F)c1)C(=O)N[C@H](/C=C/S(=O)(=O)c1ccccc1)CCc1ccccc1)c1ccccn1 | – | – | – | – |
| 252000 | 7.43 | 0.0093 | 14000 | 0.001 | 7.15 | 650 | – | Cc1cccc(C[C@H](NC(=O)c2ccc3c(c2)OCCO3)C(=O)N[C@H](/C=C/S(=O)(=O)c2ccccc2)CCc2ccccc2)c1 | – | – | – | – |
| 366000 | 7.52 | 0.011 | 34000 | 0.012 | 6.46 | – | – | Cc1ccc(C[C@H](NC(=O)c2cc(F)cc(F)c2)C(=O)N[C@H](/C=C/S(=O)(=O)c2ccccc2)CCc2ccccc2)cc1 | – | – | – | – |
| – | – | – | 45000 | 0.16 | 5.44 | 800 | – | CN1CCN(C(=O)N[C@@H](Cc2cccnc2)C(=O)N[C@H](/C=C/S(=O)(=O)c2ccccc2)CCc2ccccc2)CC1 | – | – | 55000 | – |
| 420000 | 7.48 | 0.014 | 109000 | 0.0049 | 7.35 | – | – | Cc1ccc(C[C@H](NC(=O)c2ccc(C(F)(F)F)cc2)C(=O)N[C@H](/C=C/S(=O)(=O)c2ccccc2)CCc2ccccc2)cc1 | – | – | – | – |
| 852000 | 6.92 | 0.11 | – | – | – | – | 440000 | Cc1ccc(C[C@H](NC(=O)N2CCN(C)CC2)C(=O)N[C@H](/C=C/S(=O)(=O)c2ccccc2)CCc2ccccc2)cc1 | – | – | – | 10000 |
| 1.57e+06 | 7.70 | 0.031 | 311000 | 0.006 | 7.72 | 600 | – | Cc1ccc(C[C@H](NC(=O)c2ccc3c(c2)OCCO3)C(=O)N[C@H](/C=C/S(=O)(=O)c2ccccc2)CCc2ccccc2)cc1 | – | – | – | – |

| Compound | Ratio (Trypanosoma brucei [1]) [M⁻¹ s⁻¹] | pKi [2] | Kinact (Trypanosoma brucei [3]) [s⁻¹] | Ratio [4] [M⁻¹ s⁻¹] | Kinact [5] [s⁻¹] | pKi (Cruzipain) | Ka (Trypanosoma brucei [6]) [M⁻¹ s⁻¹] | Ka [4] [M⁻¹ s⁻¹] | Activity (J774) | Survival (Trypanosoma cruzi) [days] | Ka (Trypanosoma brucei [1]) [M⁻¹ s⁻¹] | Ratio (Trypanosoma brucei [6]) [M⁻¹ s⁻¹] |
| --- | --- | --- | --- | --- | --- | --- | --- | --- | --- | --- | --- | --- |
| Cc1cccc(C[C@H](NC(=O)c2ccc(C(F)(F)F)cc2)C(=O)N[C@H](/C=C/S(=O)(=O)c2ccccc2)CCc2ccccc2)c1 | 116000 | 7.37 | 0.005 | 38000 | 0.0035 | 7.04 | – | – | Toxic | 8 | – | – |
| CN1CCN(C(=O)N[C@@H](Cc2ccccc2)C(=O)N[C@H](/C=C/S(=O)(=O)c2ccccc2)CCc2ccccc2)CC1 [K-777] | – | 6.57 | – | – | – | – | 1000 | – | Non-toxic | 42 | – | – |
| O=C(N[C@@H](Cc1ccccc1)C(=O)N[C@H](/C=C/S(=O)(=O)c1ccccc1)CCc1ccccc1)c1cc(F)cc(F)c1 | 317000 | 7.18 | 0.021 | 31000 | 0.31 | 6.01 | – | – | Toxic | 12 | – | – |
| O=C(N[C@@H](Cc1ccccc1)C(=O)N[C@H](/C=C/S(=O)(=O)c1ccccc1)CCc1ccccc1)c1ccc(C(F)(F)F)cc1 | 104000 | 7.06 | 0.009 | 100000 | 0.0097 | 7.01 | < 5 | – | Non-toxic | 8 | – | – |
| O=C(N[C@@H](Cc1ccccc1)C(=O)N[C@H](/C=C/S(=O)(=O)c1ccccc1)CCc1ccccc1)c1ccccn1 | 150000 | 6.04 | 0.14 | 120000 | 0.03 | 6.60 | 70 | – | Non-toxic | 42 | – | – |
| CN1CCN(C(=O)N[C@@H](Cc2cccc(C(F)(F)F)c2)C(=O)N[C@H](/C=C/S(=O)(=O)c2ccccc2)CCc2ccccc2)CC1 | – | – | – | 53000 | 0.009 | 6.77 | 400 | – | Toxic | 42 | 81000 | – |
| Cc1cccc(C[C@H](NC(=O)c2cc(F)cc(F)c2)C(=O)N[C@H](/C=C/S(=O)(=O)c2ccccc2)CCc2ccccc2)c1 | 456000 | – | 0.023 | 105000 | 0.0052 | 7.30 | – | – | Toxic | 12 | – | 16000 |
| Cc1cccc(C[C@H](NC(=O)N2CCN(C)CC2)C(=O)N[C@H](/C=C/S(=O)(=O)c2ccccc2)CCc2ccccc2)c1 | 517000 | 6.77 | 0.088 | 257000 | 0.86 | 5.48 | – | – | Non-toxic | 42 | – | 19000 |
| O=C(N[C@@H](Cc1cccc(C(F)(F)F)c1)C(=O)N[C@H](/C=C/S(=O)(=O)c1ccccc1)CCc1ccccc1)c1cc(F)cc(F)c1 | 52000 | 7.48 | 0.0017 | – | – | – | – | – | Non-toxic | 23 | – | – |
